Measurements: ChEMBL document CHEMBL4184325, “Discovery of 4,7-Diamino-5-(4-phenoxyphenyl)-6-methylene-pyrimido[5,4- b]pyrrolizines as Novel Bruton's Tyrosine Kinase Inhibitors” (J Med Chem, 2018)
The source made the active and inactive calls. The rule behind the calls is not given here.

Tests used:
[1] = target: Proto-oncogene tyrosine-protein kinase receptor Ret (Homo sapiens, UniProt P07949); assay: Inhibition of recombinant human RET using Poly(Glu, Tyr) 4:1 as substrate after 1 hr by ELISA
[2] = system: TMD8; assay: Cell cycle arrest in human TMD8 cells assessed as accumulation at S phase at 100 nM after 48 hrs by propidium iodide staining-based flow cytometric method (reference value: 34.15%); type: functional
[3] = system: TMD8; assay: Induction of apoptosis in human TMD8 cells assessed as early apoptotic cells at 1000 nM after 72 hrs by Annexin-FITC/propidium iodide staining-based flow cytometric method (reference value: 7.98%); type: functional
[4] = system: TMD8; assay: Cell cycle arrest in human TMD8 cells assessed as accumulation at G1 phase after 48 hrs by propidium iodide staining-based flow cytometric method; type: functional
[5] = system: Mus musculus; assay: Toxicity in CB17 SCID nude mouse xenografted with human TMD8 cells assessed as change in body weight at 5 mg/kg, po qd administered for 13 consecutive days measured during compound dosing; type: organism-based; settings: in vivo
How it was run: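 Female CB-17 SCID mice, 4-5 weeks old, were inoculated subcutaneously in the right axilla with about 2×10^6 TMD8 cells. At ~100-200 mm³ they were randomized (n = 6/group) and dosed orally once daily: vehicle for 13 days, 5 mg/kg/day for 13 days, 15 mg/kg/day for 17 days.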

[6] = system: Rattus norvegicus; assay: Half life in rat at 1 mg/kg, iv; type: ADME, organism-based; settings: in vivo
How it was run: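 Rats given 1 mg/kg intravenously; vehicle DMSO, Tween 80, normal saline; values are the average of three determinations.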

[7] = system: TMD8; assay: Cell cycle arrest in human TMD8 cells assessed as accumulation at S phase at 10 nM after 48 hrs by propidium iodide staining-based flow cytometric method (reference value: 34.15%); type: functional
[8] = system: TMD8; assay: Cell cycle arrest in human TMD8 cells assessed as accumulation at G2 phase at 10 nM after 48 hrs by propidium iodide staining-based flow cytometric method (reference value: 14.53%); type: functional
How it was run: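 TMD8 cells in RPMI-1640 with FBS, 37 °C, 5% CO2, treated at indicated concentrations for 48 h; permeabilized cells stained with propidium iodide and analysed by flow cytometry for cell-cycle phase distribution. Three independent experiments, mean ± SD.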

[9] = system: Rattus norvegicus; assay: Volume of distribution at steady state in rat at 1 mg/kg, iv; type: ADME, organism-based; settings: in vivo
How it was run: (§1)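 Rats were given compound at 1 mg/kg iv or 3 mg/kg po. Vehicle was DMSO, Tween 80 and normal saline. Values are the average of three determinations.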

[10] = Drug metabolism in mouse liver microsomes assessed as (S)-N-(4-amino-5-(4-(4-hydroxyphenoxy)phenyl)-6-methylene-7,8-dihydro-6H-pyrimido[5,4-b]pyrrolizin-7-yl)acrylamide formation after 3 hrs; type: ADME, microsome
[11] = Drug metabolism in rat liver microsomes assessed as N-((S)-4-amino-6-methylene-5-(4-phenoxyphenyl)-7,8-dihydro-6H-pyrimido[5,4-b]pyrrolizin-7-yl)-2,3-dihydroxypropanamide formation after 3 hrs; type: ADME, microsome
[12] = system: Mus musculus; assay: Toxicity in CB17 SCID nude mouse xenografted with human TMD8 cells assessed as change in body weight at 15 mg/kg, po qd administered for 13 consecutive days measured during compound dosing up to day 17 post dose; type: organism-based; settings: in vivo
[13] = Drug metabolism in human liver microsomes assessed as (S)-N-(4-amino-5-(4-hydroxyphenyl)-6-methylene-7,8-dihydro-6H-pyrimido[5,4-b]pyrrolizin-7-yl)acrylamide formation after 3 hrs; type: ADME, microsome
[14] = Tmax in rat at 3 mg/kg, po; type: ADME, organism-based; settings: in vivo; how it was run: as §1
[15] = system: TMD8; assay: Induction of apoptosis in human TMD8 cells assessed as early apoptotic cells at 10 nM after 72 hrs by Annexin-FITC/propidium iodide staining-based flow cytometric method (reference value: 7.98%); type: functional
[16] = Drug metabolism in rat liver microsomes assessed as (S)-4-(4-(4,7-diamino-6-methylene-7,8-dihydro-6H-pyrimido[5,4-b]pyrrolizin-5-yl)phenoxy)phenol formation after 3 hrs; type: ADME, microsome
[17] = system: TMD8; assay: Induction of apoptosis in human TMD8 cells assessed as late apoptotic cells at 100 nM after 72 hrs by Annexin-FITC/propidium iodide staining-based flow cytometric method (reference value: 3.2%); type: functional
[18] = system: TMD8; assay: Cell cycle arrest in human TMD8 cells assessed as accumulation at G2 phase at 100 nM after 48 hrs by propidium iodide staining-based flow cytometric method (reference value: 14.53%); type: functional
[19] = target: Ephrin type-A receptor 2 (Homo sapiens, UniProt P29317); assay: Inhibition of recombinant human EPHA2 using Poly(Glu, Tyr) 4:1 as substrate after 1 hr by ELISA
[20] = system: TMD8; assay: Cell cycle arrest in human TMD8 cells assessed as accumulation at G2 phase at 1 nM after 48 hrs by propidium iodide staining-based flow cytometric method (reference value: 14.53%); type: functional
[21] = Drug metabolism in mouse liver microsomes assessed as N-((S)-4-amino-6-methylene-5-(4-phenoxyphenyl)-7,8-dihydro-6H-pyrimido[5,4-b]pyrrolizin-7-yl)-2,3-dihydroxypropanamide formation after 3 hrs; type: ADME, microsome
[22] = Drug metabolism in rat liver microsomes assessed as (S)-N-(4-amino-5-(4-(4-hydroxyphenoxy)phenyl)-6-methylene-7,8-dihydro-6H-pyrimido[5,4-b]pyrrolizin-7-yl)acrylamide formation after 3 hrs; type: ADME, microsome
[23] = system: TMD8; assay: Induction of apoptosis in human TMD8 cells assessed as late apoptotic cells at 10 nM after 72 hrs by Annexin-FITC/propidium iodide staining-based flow cytometric method (reference value: 3.2%); type: functional
[24] = system: TMD8; assay: Cell cycle arrest in human TMD8 cells assessed as accumulation at G1 phase at 100 nM after 48 hrs by propidium iodide staining-based flow cytometric method (reference value: 51.33%); type: functional
[25] = target: Tyrosine-protein kinase Blk (Homo sapiens, UniProt P51451); assay: Inhibition of recombinant human BLK using Poly(Glu, Tyr) 4:1 as substrate after 1 hr by ELISA
How it was run: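 Purchased active kinase incubated with compound on wells precoated with 20 µg/mL poly(Glu,Tyr) 4:1, in 50 mM HEPES pH 7.4, 20 mM MgCl2, 0.1 mM MnCl2, 0.2 mM Na3VO4, 1 mM DTT, 5 µM ATP, 37 °C, 1 h. Phosphotyrosine detected with PY99 antibody, HRP secondary, OPD, A492. IC50 as mean of duplicates.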

[26] = system: TMD8; assay: Antiproliferative activity against human TMD8 cells after 72 hrs by MTT assay; type: functional, cell-based; settings: TMD8, 72 h
How it was run: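 Cells grown in RPMI-1640 with FBS at 37 °C, 5% CO2. Seeded and grown 2 h, then treated with various concentrations in PBS solution, each in triplicate, and cultured a further 72 h. Viability read by MTT. IC50 from the Logit method, given as mean ± SD of three independent determinations.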

[27] = Drug metabolism in human liver microsomes assessed as N-((S)-4-amino-6-methylene-5-(4-phenoxyphenyl)-7,8-dihydro-6H-pyrimido[5,4-b]pyrrolizin-7-yl)-2,3-dihydroxypropanamide formation after 3 hrs; type: ADME, microsome
[28] = Cmax in rat at 3 mg/kg, po; type: ADME, organism-based; design: dose 3 mg/kg, route oral; settings: in vivo
How it was run: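 Rats dosed orally at 3 mg/kg; vehicle DMSO, Tween 80, normal saline; values are the average of three determinations.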

[29] = system: TMD8; assay: Antiproliferative activity against human TMD8 cells xenografted in CB17 SCID nude mouse assessed as decrease in Ki-67 expression at 15 mg/kg, […] by […] immunohistochemical analysis; type: functional, organism-based

Chain of Proto-oncogene tyrosine-protein kinase receptor Ret (P07949 whole entry): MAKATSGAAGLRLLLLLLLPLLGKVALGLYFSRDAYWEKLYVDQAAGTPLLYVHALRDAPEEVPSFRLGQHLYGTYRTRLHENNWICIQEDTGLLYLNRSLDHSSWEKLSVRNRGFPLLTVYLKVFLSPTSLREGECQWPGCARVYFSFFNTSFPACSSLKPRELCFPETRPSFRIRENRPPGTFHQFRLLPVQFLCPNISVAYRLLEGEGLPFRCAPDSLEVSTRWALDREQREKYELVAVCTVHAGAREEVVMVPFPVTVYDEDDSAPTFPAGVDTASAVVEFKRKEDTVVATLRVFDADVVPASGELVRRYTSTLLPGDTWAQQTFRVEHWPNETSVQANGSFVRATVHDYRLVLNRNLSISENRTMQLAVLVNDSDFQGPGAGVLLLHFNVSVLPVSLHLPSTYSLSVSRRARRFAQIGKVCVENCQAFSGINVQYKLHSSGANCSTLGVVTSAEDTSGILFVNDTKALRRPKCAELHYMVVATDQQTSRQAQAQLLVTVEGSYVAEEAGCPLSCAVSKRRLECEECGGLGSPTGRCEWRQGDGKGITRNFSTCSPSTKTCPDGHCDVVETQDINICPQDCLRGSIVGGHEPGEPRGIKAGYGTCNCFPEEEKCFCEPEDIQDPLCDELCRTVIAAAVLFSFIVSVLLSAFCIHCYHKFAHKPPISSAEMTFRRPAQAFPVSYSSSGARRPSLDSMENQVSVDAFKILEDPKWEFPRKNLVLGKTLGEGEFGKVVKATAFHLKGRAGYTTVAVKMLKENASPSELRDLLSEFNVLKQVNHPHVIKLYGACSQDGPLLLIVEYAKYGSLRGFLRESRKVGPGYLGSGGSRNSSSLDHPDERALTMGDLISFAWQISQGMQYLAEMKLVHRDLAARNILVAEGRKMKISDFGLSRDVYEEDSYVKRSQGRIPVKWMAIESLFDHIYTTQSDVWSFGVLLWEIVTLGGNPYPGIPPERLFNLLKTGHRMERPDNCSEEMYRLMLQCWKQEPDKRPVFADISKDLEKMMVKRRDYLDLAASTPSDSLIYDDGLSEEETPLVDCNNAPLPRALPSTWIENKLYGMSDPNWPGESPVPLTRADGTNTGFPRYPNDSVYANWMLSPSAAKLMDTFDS
Chain of Ephrin type-A receptor 2 (P29317 whole entry): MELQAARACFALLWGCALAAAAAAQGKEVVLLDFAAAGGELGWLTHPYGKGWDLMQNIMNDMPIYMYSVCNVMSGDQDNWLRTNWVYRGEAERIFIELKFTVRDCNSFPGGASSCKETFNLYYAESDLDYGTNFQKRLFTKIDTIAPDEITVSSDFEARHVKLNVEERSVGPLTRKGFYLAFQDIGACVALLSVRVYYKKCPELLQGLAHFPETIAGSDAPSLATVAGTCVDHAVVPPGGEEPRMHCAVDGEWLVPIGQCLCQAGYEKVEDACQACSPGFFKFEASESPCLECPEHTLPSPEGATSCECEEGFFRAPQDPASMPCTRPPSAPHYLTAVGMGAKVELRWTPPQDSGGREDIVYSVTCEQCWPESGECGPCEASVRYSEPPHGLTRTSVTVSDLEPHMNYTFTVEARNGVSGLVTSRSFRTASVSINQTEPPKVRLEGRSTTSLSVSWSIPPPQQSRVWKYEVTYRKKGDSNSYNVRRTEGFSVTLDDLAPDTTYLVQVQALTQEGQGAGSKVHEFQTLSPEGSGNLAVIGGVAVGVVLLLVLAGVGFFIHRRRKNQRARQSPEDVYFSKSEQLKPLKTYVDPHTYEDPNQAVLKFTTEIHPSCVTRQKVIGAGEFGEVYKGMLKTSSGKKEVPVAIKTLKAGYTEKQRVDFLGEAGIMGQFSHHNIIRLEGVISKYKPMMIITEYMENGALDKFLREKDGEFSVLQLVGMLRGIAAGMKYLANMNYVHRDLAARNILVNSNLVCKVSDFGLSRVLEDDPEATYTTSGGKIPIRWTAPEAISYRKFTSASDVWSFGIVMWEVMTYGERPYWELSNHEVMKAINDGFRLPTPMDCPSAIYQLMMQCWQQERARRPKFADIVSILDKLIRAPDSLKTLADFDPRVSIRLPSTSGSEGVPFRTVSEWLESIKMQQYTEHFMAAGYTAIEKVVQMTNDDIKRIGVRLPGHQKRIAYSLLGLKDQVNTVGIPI
Chain of Tyrosine-protein kinase Blk (P51451 whole entry): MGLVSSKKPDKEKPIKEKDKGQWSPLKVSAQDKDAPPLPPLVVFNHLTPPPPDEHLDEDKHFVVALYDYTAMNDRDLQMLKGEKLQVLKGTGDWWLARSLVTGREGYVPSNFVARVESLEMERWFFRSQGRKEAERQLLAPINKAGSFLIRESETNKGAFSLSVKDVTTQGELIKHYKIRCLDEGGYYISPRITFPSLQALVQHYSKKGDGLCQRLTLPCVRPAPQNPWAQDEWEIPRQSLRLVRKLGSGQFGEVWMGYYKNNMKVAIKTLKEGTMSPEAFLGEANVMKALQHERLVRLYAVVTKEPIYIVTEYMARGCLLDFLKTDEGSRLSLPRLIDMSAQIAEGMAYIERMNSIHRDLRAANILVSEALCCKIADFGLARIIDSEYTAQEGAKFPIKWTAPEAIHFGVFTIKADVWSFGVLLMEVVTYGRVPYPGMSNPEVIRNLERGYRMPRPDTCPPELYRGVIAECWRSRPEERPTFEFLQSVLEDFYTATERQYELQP

IC50 [1]: 20.3 nM
t1/2 [6]: 34.2 min
Vdss [9]: 1.3 L/kg
Drug metabolism [10]: Metabolite_Detected
Drug metabolism [11]: Metabolite_Detected
Drug metabolism [13]: Metabolite_Detected
Tmax [14]: 15 min
Drug metabolism [16]: Metabolite_Detected
IC50 [19]: > 1000 nM
Drug metabolism [21]: Metabolite_Detected
Drug metabolism [22]: Metabolite_Detected
IC50 [25]: 0.2 nM
Drug metabolism [27]: Metabolite_Detected
Cmax [28]: 223 ng/mL
Structure (SMILES): C=CC(=O)N[C@@H]1Cn2c(c(-c3ccc(Oc4ccccc4)cc3)c3c(N)ncnc32)C1=C
Activity [2]: 12.79%
Activity [3]: 51.1%
Activity [4]: Dose-dependent effect
Activity [5]: Non-Toxic
Activity [7]: 12.56%
Activity [8]: 11.12%
Activity [12]: Non-Toxic
Activity [15]: 27.6%
Activity [17]: 14.8%
Activity [18]: 10.04%
Activity [20]: 17.32%
Activity [23]: 12.5%
Activity [24]: 77.17%
IC50 [26]: 16 nM
Activity [29]: Active
